Assays:
[1] = target: T1, Prostaglandin D2 receptor (Homo sapiens, UniProt Q13258); test: In vitro binding at DP human prostaglandin receptor using [3H]- PGD-2 as radioligand
T1 sequence (Q13258 whole entry): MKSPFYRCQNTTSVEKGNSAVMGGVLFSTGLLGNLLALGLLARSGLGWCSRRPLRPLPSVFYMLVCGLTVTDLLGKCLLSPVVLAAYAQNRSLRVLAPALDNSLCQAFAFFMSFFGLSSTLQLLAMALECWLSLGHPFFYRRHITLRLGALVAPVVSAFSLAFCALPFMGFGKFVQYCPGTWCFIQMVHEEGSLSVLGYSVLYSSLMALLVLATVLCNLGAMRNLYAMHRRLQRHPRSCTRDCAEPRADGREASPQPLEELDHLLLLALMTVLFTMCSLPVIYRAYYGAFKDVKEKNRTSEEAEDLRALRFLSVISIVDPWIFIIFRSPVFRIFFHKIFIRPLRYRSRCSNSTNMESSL
In short: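 hDP stably expressed in HEK-293 cells, collected 4-5 days after seeding. Membranes made by lysis and 100000g spin, then taken up at 1 mg protein/mL in TME buffer at pH 7.4. Competition binding used 5 nM [3H]PGD2, read by filtration and scintillation counting.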

[2] = system: Rattus norvegicus; test: Mineralizing surface/bone surface(%) measured Histomorphometrically after a dose of 1000 ug/kg in proximal tibial metaphysis; format: functional
In short: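 Ovariectomized six-month-old rats, 6-8 per group, were dosed subcutaneously once daily at 0.01–3.0 mg/kg for 60 days, starting 60 days after surgery. Vehicle was acetate-buffered saline, methylcellulose and polyoxyethylenesorbitan monooleate. Labels were xylenol orange 90 mg/kg pretreatment and calcein 10 mg/kg at 14 and 4 days before necropsy. Histomorphometry covered the proximal tibial metaphysis, 1–4 mm distal to the growth plate–metaphyseal junction. ANOVA/LSD versus vehicle.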

[3] = system: Rattus norvegicus; test: Bone formation rate/tissue volume (%/year) bone measured histomorphometrically after a dose of 300 ug/kg in proximal tibial metaphysis; format: functional; details: at 300 µg/kg
[4] = system: Rattus norvegicus; test: Endosteal eroded surface(%) measured Histomorphometrically after a dose of 30 ug/kg in tibial diaphysis; format: functional
In short: (§1)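 Tibial histomorphometry in 6-month-old rats, OVX 60 days before treatment, then daily injection for 60 days. Vehicle was acetate-buffered saline with methylcellulose and polyoxyethylenesorbitan monooleate. Rats received xylenol orange 90 mg/kg before treatment and calcein 10 mg/kg at 14 and 4 days pre-sacrifice. Rats were killed by cardiac puncture under ketamine/xylazine. Groups were compared with vehicle by ANOVA plus LSD test.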

[5] = system: Rattus norvegicus; test: Endosteal eroded surface(%) measured Histomorphometrically after a dose of 300 ug/kg in tibial diaphysis; format: functional; in short: as §1
[6] = system: Rattus norvegicus; test: Endosteal mineralizing surface Histomorphometrically after a dose of 30 ug/kg in tibial diaphysis; format: functional
In short: (§2)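 Six-month-old rats, bilaterally ovariectomized, 6-8 per group, on natural chow. After 60 days they received once-daily subcutaneous dosing for 60 days at 0.01–3.0 mg/kg. Vehicle was acetate-buffered saline with methylcellulose and polyoxyethylenesorbitan monooleate. Labels were xylenol orange 90 mg/kg before treatment and calcein 10 mg/kg 14 and 4 days before sacrifice. Tibial histomorphometry was read under fluorescent light, with ANOVA/LSD versus vehicle.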

[7] = system: Rattus norvegicus; test: Marrow area (mm) measured Histomorphometrically after a dose of 30 ug/kg in tibial diaphysis; format: functional; in short: as §2
[8] = system: Rattus norvegicus; test: Mineral apposition rate ([…])bone measured Histomorphometrically after a dose of 10 ug/kg in tibial diaphysis; format: functional; in short: as §2
[9] = system: Rattus norvegicus; test: connectivity density (mm-3) using micro Computed Tomography(CT) after a does of 1000 ug/kg in Vertebral Bone; format: functional
In short: (§3)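 Rats were ovariectomized at 6 months of age and, after 60 days, dosed subcutaneously once daily for 60 days, with vehicle of acetate-buffered saline, methylcellulose and polysorbate. At necropsy the fifth lumbar vertebra was scanned by micro-CT to obtain cancellous architecture. Groups were 6-8 rats; results were compared to vehicle by ANOVA with least significant difference test.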

[10] = system: Rattus norvegicus; test: connectivity density using micro Computed Tomography(CT) after a dose of 100 ug/kg in Vertebral Bone; format: functional; in short: as §3
[11] = system: Rattus norvegicus; test: Tissue area (mm) measured Histomorphometrically after a dose of 300 ug/kg in tibial diaphysis; format: functional
In short: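 Rats on natural chow (1.46% Ca) were bilaterally ovariectomized at 6 months and left untreated for 60 days. They then received once-daily subcutaneous doses for 60 days, with vehicle of acetate-buffered saline, methylcellulose and polysorbate. Xylenol orange (90 mg/kg) was given before treatment and calcein (10 mg/kg) 14 and 4 days before sacrifice. Tibiae were analysed by fluorescent histomorphometry, 6-8 rats/group, ANOVA/LSD vs vehicle.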

CP(=O)(O)CCC/C=C\C[C@@H]1[C@@H](/C=C/[C@@H](O)COc2ccccc2)[C@H](O)C[C@@H]1O
IC50 [1]: > 10 µM
Activity [2]: 22.04%
Activity [3]: 18.03%
Endosteal eroded surface [4]: 2.01%
Endosteal eroded surface [5]: 1.32%
Endosteal mineralizing surface [6]: 28.72%
Marrow area [7]: 0.87 mm²
Mineral apposition rate [8]: 0.71 µm/day
Connectivity density [9]: 59.66 mm**-3
Connectivity density [10]: 68.1 mm**-3
Tissue area [11]: 5.01 mm

From ChEMBL document CHEMBL1134785, “Synthesis and biological evaluation of prostaglandin-F alkylphosphinic acid derivatives as bone anabolic agents for the treatment of osteoporosis” (J Med Chem, 2001)
